Screens from PubChem.
The list is not random: actives were taken first. Their share in the collection is about 3.8%.
RAM network inh: blocks the yeast RAM network; hit rate 1.8% among 190,000; inhibition, % at 50 µM; AID 868; S. cerevisiae dse1pr::URA3 reporter, 5-FOA growth OD615, 2 d; analog-sensitive cbk1-as2 kinase mutant strain;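 active = inhibition above a set limit, 3 SD over mean compound inhibition, cut at about 8.4% in these data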;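 note: inhibition rescues growth on 5-FOA so higher OD means more RAM inhibition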
Measles CPE: protection of cells from measles virus; protection (pct of control), % at 4 µM; Measles virus-infected cells, CPE protection, absorbance; hit rate 1.5% among 140,000; in the data active = protection mostly above about 24%, no sharp cut-off; inactive = mostly below about 26%
Yeast life ext: extends the lifespan of yeast; inhibition of the nicotinamide effect, % at 10 µM; S. cerevisiae growth with nicotinamide, OD615; deaD strain in restrictive glucose medium; hit rate 0.68% among 130,000;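 active = inhibition above a set limit, placed 3 SD over the median of all compounds, cut at about 26% in these data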
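System: Modified budding yeast, DeaD strain | Buffer or medium: Restrictive glucose medium | Also added: 1.5 mM nicotinamide | Doses: 10 µM single point, 0.25% DMSO | Schedule: 48 h compound exposure at 30 °C, humidified | Detection: Absorbance at 615 nm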
sdo1 growth: compounds rescuing growth of sdo1-depleted yeast, bone marrow failure model. S. cerevisiae sdo1-depleted JHY4D growth rescue, OD600 30 h; hits give high values; pdr5 snq2 efflux-pump mutant strain. z-score at 10 µM. hit rate 0.21% among 140,000;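 active = z-score above 3 at both the 24 hr and the 30 hr optical density reads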
BB579 growth dn: yeast BB579 growth reduction in restrictive medium | S. cerevisiae BB579 growth, OD615, 48 h | inhibition, % at 10 µM | hit rate 0.51% among 140,000 | AID 804;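 active = inhibition above a set limit, 3 SD over the mean compound inhibition, cut at about 44% in these data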
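Test system: DeaD yeast strain BB579 / Buffer or medium: restrictive glucose-based CSMM-D medium / Doses: single 10 µM dose / Schedule: 4 h cell preincubation, 48 h compound exposure, 30 °C humidified / Technique: culture absorbance at 615 nm / Controls: amphotericin B positive control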
Hits are given with their value; – = inactive; · = no result shown.

SMILES	RAM network inh	Measles CPE	Yeast life ext	sdo1 growth	BB579 growth dn
O=C(COC(=O)c1ccc2c(c1)C(=O)N(Cc1ccncc1)C2=O)Nc1cccc2ccccc12	–	·	·	·	·
CCCc1ccc(Oc2cn[nH]c2-c2ccc(O)c(C)c2O)cc1	–	–	–	–	100
CC(=O)Nc1cc(ON=C(C)C)cc([N+](=O)[O-])c1	–	47	–	–	–
Cc1[nH]c(=O)[nH]c(=O)c1NC(=O)c1cccs1	–	25	–	–	–
Cc1cccc(C)c1NC(=O)COC(=O)c1c2c(nc3ccccc13)/C(=C\c1ccc3c(c1)OCO3)CCC2	–	–	–	–	–
O=C(Nc1ccccc1)c1ccc(-c2ccccc2Cl)o1	–	–	–	–	–
O=C(/C=C/c1ccc(Cl)cc1Cl)N1CCN(c2ccccc2[N+](=O)[O-])CC1	8.6	–	–	–	–
CNC(=O)c1cc(C)c(-c2ccccc2)s1	–	49	–	–	–
COC(=O)c1ccc(Cl)c(-c2ccc(/C=N/NC(=O)Nc3ccccc3)o2)c1	9.0	–	–	–	–
O=C(O)COn1c(-c2ccc(Cl)cc2)nc2ccc(Cl)cc21	–	·	·	·	·
COc1cccc(NC(=O)CCC(=O)NCc2ccco2)c1	–	86	–	–	–
CC(C)(C)NC(=O)CSCc1ccc(Br)cc1	–	·	·	·	·
CCN1CCN(S(=O)(=O)c2ccc(Oc3ccccc3OC)cc2)CC1	–	·	·	·	·
CCCCC(CC)CNC(=O)C1CC=CCC1C(=O)O (centres undefined)	–	–	–	–	–
CCCc1cc(-c2n[nH]c(C)c2-c2ccc(C(=O)OCC)o2)c(O)cc1O	9.6	–	–	–	–
COc1cc2c(cc1OC)CN(C(=O)c1ccccc1C(=O)O)CC2	–	60	–	–	–
CC1CCCN(S(=O)(=O)c2coc(C(N)=O)c2)C1 (centres undefined)	–	–	–	–	–
S=C(NCC1CCCO1)NC1CCCC1 (centres undefined)	–	·	·	·	·
O=C(C[n+]1cccc(NC(=O)c2ccccc2)c1)c1ccc(NC(=O)c2ccccc2)cc1	11	–	–	–	–
COC(=O)c1ccccc1Sc1c(/C=N/OC(=O)c2ccccc2)c(C(F)(F)F)nn1C	–	–	–	–	–
Cc1ccc(NC(=O)COc2ccc(Br)cc2C)cc1	–	26.0	–	–	–
O=S(=O)(NCC(Nc1ccc(Cl)cc1)c1ccccc1)c1ccc(Cl)cc1 (centres undefined)	9.0	–	–	–	–
O=C(NC(c1ccc(Cl)cc1)c1c(O)ccc2ccccc12)c1ccccc1 (centres undefined)	–	42	–	–	–
Cc1ccc2nc(-c3ccc(NC(=O)COC(=O)c4ccco4)cc3)sc2c1	–	–	–	–	–
CCC(C(=O)N1CCc2cc(OC)c(OC)cc2C1)c1ccccc1 (centres undefined)	–	–	–	–	–
SMILES	RAM network inh	Measles CPE	Yeast life ext	sdo1 growth	BB579 growth dn
Cc1[nH]c2ccccc2c1-c1nc(-c2ccc(Cl)cc2)nnc1-c1ccccc1	–	·	·	·	·
Cc1ccc(-c2nc(N)sc2CC(=O)OCC(=O)NC2CCCC(C)C2C)cc1 (centres undefined)	–	26	–	–	–
CCN(CC(=O)Nc1ccccc1Br)Cc1nc2ccccc2c(=O)[nH]1	–	–	–	–	–
CN(C[C@@H](Cc1cccc2ccccc12)N(C[C@H](Cc1ccccc1)N(CCc1ccccc1)N=O)N=O)N=O	–	·	·	·	·
CC(C)COP(=O)(OCC(C)C)C(Nc1ccccc1)c1ccc(F)cc1 (centres undefined)	–	–	–	–	–
O=c1c2ccccc2c(/C=N/c2n[nH]c(CCCO)n2)c(O)n1-c1ccccc1Cl	8.5	·	·	·	·
O=C(CSCc1ccc(F)cc1)N1CCN(c2ccc(F)cc2)CC1	–	–	–	–	–
CCc1ccc(NC(=O)C(=O)NCc2ccccn2)cc1	–	·	·	·	·
N#Cc1c(NC(=O)CSc2ccccn2)oc(-c2ccccc2)c1-c1ccccc1	–	32.8	–	–	–
O=C(c1ccoc1)N1CCC(CO)(CCc2ccccc2)CC1	–	·	·	·	·
CNC(=O)c1nn(-c2ccc(C)cc2)ccc1=O	–	43	–	–	–
CN1CCN(/N=C/c2cccc(Cl)c2Cl)CC1	–	–	30	–	–
N#CCC(=O)Nc1ncc(Cc2ccccc2Cl)s1	–	·	·	·	·
COC(=O)c1nn(-c2ccc(Cl)cc2)c(=O)cc1Sc1ccccn1	–	28	–	–	–
COc1ccc(S(=O)(=O)CCC(=O)N2CCN(c3ccc(F)cc3)CC2)cc1	10	·	·	·	·
O=C(CN1CCN(c2ncc(C(F)(F)F)cc2Cl)CC1)NCCNc1ncc(C(F)(F)F)cc1Cl	–	–	–	–	93
O=C(CSc1ccc(Cl)cc1)OCc1nnc(-c2ccccc2)o1	–	–	–	–	–
COc1c2c(nc3ccccc13)OC(C(C)(O)COC(C)=O)C2 (centres undefined)	–	32	–	–	–
O=C(NNC(=O)C(c1ccccc1)c1ccccc1)c1ccccn1	–	–	29	–	–
CC(=O)CSc1nc2ccccc2o1	–	–	·	–	–
COc1c(Cl)cc(C(=O)Nc2ccccc2-c2ccccc2)cc1Cl	8.7	–	–	–	–
CC(C)CN(C(=O)CN1CCN(c2ccc([N+](=O)[O-])cc2)CC1)c1c(N)n(CC(C)C)c(=O)[nH]c1=O	–	·	·	·	·
CCCCCCOC(=O)Sc1nc2ccccc2o1	–	–	–	–	81.0
CCn1c(CNC(=O)c2ccccc2F)nnc1SCC(=O)NC1CCCCC1C (centres undefined)	–	·	·	·	·
Cc1nc(N2CCOCC2)nc(OCCN2CCOCC2)c1[N+](=O)[O-]	–	–	–	–	–
SMILES	RAM network inh	Measles CPE	Yeast life ext	sdo1 growth	BB579 growth dn
O=C(Nc1ccc(Oc2ccccc2)cc1)c1ccc(Cn2c(=O)[nH]c3ccsc3c2=O)cc1	–	–	–	–	–
CCOc1ccc(-n2c(SCC(=O)Nc3ccc4c(c3)OCO4)nc3ccccc3c2=O)cc1	–	45.4	–	–	–
O=C(Oc1coc(CSc2ncccn2)cc1=O)c1ccc(Br)o1	–	–	38	–	–
CCCC(=O)NC(=S)Nc1nc(-c2ccc(OC)cc2)cs1	10	–	–	–	–
CCN(CC)CCCN(Cc1cc2cc3c(cc2[nH]c1=O)OCO3)C(=S)Nc1ccccc1	–	·	·	·	·
CCc1cc2c(=O)[nH]c(N3CCCC3)nc2s1	–	–	–	–	–
CC(=Nc1ccc2c(c1)nc(CO)n2C)C1=C(O)CC(C)(C)CC1=O	–	–	46	–	–
COc1ccc(/C=N/N(C(C)=O)c2nc(-c3ccc(C)cc3)cs2)cc1	9.3	–	–	–	–
O=C(CCN1CCCCCC1)Nc1ccc(F)cc1	–	–	64.3	–	–
O=C(NC1CC1)C1CCN(C2CCN(C(=O)/C=C/c3cccc(F)c3F)CC2)CC1	–	·	·	·	·
COc1ccc(CCNC(=O)CCN2C(=O)c3cccc4cccc(c34)C2=O)cc1OC	–	·	·	·	·
CC(=O)N1CCN(CCN=CC2=C(O)CC(c3cccs3)CC2=O)CC1 (centres undefined)	–	–	36	–	–
